The list is not random: actives were taken first. Their share in the collection is about 2.3%.
MPTP inh: mitochondrial permeability transition pore inhibitors, primary screen, biochemical, isolated mouse mitochondria, absorbance; Ca2+ swelling absorbance, 30 min; inhibition, % at 10 µM; 1.4% of 360,000 active; AID 602449, 2012;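 active = inhibition of 50% or more, scaled per plate between neutral and stimulator controls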
SKN-1 inh: suppressors of acrylamide-induced Pgst-4::GFP reporter in worms, primary screen, SKN-1 inhibitor project, whole organism, uHTS, GFP/RFP fluorescence ratio, strain VP596. C. elegans VP596 Pgst-4::GFP/RFP ratio, 24 h. inhibition, % at 21.8 µM. 0.49% of 360,000 active. AID 624304, 2012;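 active = interference check ratio from 0.5 to 1.5 plus GFP to RFP signal ratio inhibition reaching or exceeding a fixed threshold, cut at about 30% in these data, passing the limit was not always enough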
MT1-MMP act inh: blockers of MT1-MMP proenzyme processing, primary screen, HT1080 RFP-PRO-GFP cells, GFP/RFP fluorescence | Matrix metalloproteinase-14 (Homo sapiens), P50281 | GFP/RFP ratio fluorescence, overnight; percent of plate control window, DMSO zero | GFP/RFP ratio change, % at 20 µM | 0.061% of 360,000 active | AID 651647, 2012;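 active = GFP/RFP ratio change of at least 30% with cell ATP level not reduced by more than half and red fluorescence within 50% of control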
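Assay system: HT1080 RFP-PRO-GFP cells. Benchmarks: DMSO vehicle wells and RFP-L50D-GFP reporter cell wells. Times: overnight cell settling, then overnight compound exposure, 37 °C, 5% CO2. Compound: 20 µM single dose, 1% DMSO. Read-out basis: GFP/RFP fluorescence ratio.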
ATG4B inh: ATG4B protease inhibitors, primary screen, biochemical, fluorescence, uHTS. Cysteine protease ATG4B (Homo sapiens), Q9Y4P1. ATG4B cleavage of LC3-PLA2, NBD-HPC fluorescence, 1 h. inhibition, % at 8.33 µM. 0.51% of 340,000 active; in the data active = inhibition above about 40%
Target sequence (Q9Y4P1 whole entry, looked up): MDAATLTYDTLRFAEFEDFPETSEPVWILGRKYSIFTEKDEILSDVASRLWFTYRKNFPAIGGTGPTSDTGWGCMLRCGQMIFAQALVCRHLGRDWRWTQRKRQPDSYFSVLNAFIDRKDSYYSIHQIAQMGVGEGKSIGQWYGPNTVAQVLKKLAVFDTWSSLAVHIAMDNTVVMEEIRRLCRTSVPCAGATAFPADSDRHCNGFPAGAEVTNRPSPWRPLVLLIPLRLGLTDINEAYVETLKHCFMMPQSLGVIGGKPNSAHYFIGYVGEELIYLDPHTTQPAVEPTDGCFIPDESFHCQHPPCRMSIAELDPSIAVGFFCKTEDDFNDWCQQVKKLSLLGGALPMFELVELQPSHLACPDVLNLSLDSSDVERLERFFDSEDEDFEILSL
MPTP counter: fluorescence retest of MPTP screen hits in isolated mitochondria, single concentration. shares compounds with MPTP inh. membrane potential, Rhodamine 123 fluorescence. inhibition, % at 10 µM. 78% of 5,000 active. AID 624504, 2012; in the data active = inhibition above about 22%
A number is an active result; 0 = inactive; - = not tested or not shown.

SMILES	MPTP inh	SKN-1 inh	MT1-MMP act inh	ATG4B inh	MPTP counter
CCc1ccc2oc(-c3ccc(OC)cc3)cc(=Nc3c(C)n(C)n(-c4ccccc4)c3=O)c2c1	0	0	0	0	-
O=C(Nc1ccc2snnc2c1)Nc1cccc2ccccc12	106	0	-	0	69
O=C(Nc1ccccc1O)C(c1ccccc1)c1ccccc1	83	0	0	0	83
COc1ccc(-c2csc(/C(C#N)=C\c3ccc(O)c([N+](=O)[O-])c3)n2)cc1OC	98.9	0	0	0	49.8
NC(=O)CC(NC(=O)c1ccc(Cl)cc1)C(=O)NCCc1ccc(S(N)(=O)=O)cc1 (stereo unspecified)	0	0	0	0	-
CCC1CCCCN1CCCNC(=O)C1CCN(Cc2nc(-c3ccc(Cl)cc3)oc2C)CC1 (stereo unspecified)	61.2	0	0	0	0
CCN(CC(=O)Nc1c(F)cccc1F)C(=O)Cc1csc(-c2ccccc2)n1	0	0	0	0	-
Cc1ccc(Cn2c(=N)n(CC(O)c3ccco3)c3ccccc32)cc1 (stereo unspecified)	70	0	0	0	43
COc1ccc(C[C@@H]2CN3C(=NC[C@@H]3C)N2C[C@H](C)NC(=O)c2ccc(C)c(Br)c2)cc1	0	0	0	0	-
CC1O[C@@H](O[C@H](C)CC[C@@H](C)O[C@H]2OC(C)[C@@H](O)C[C@H]2O)C(O)C[C@H]1O (stereo partly specified)	0	0	0	0	-
Cc1ccccc1-c1cc(C(=O)Nc2sc(C(=O)OC(C)C)c(C)c2C#N)c2ccccc2n1	90.7	0	0	0	78.7
N#C/C(=C\c1ccc(O)c(O)c1)S(=O)(=O)c1ccccc1	90	0	0	0	70
O=C(c1cc(COc2cccc3cnccc23)on1)N1CCCC(CCCO)C1 (stereo unspecified)	91	0	0	0	83
COc1ccc(NC(=O)CSc2ccc3ccccc3c2)cc1S(=O)(=O)N1CCCCC1	0	0	0	0	-
COc1ccc(CCN(C)Cc2c(O)ccc3cc(Br)ccc23)cc1OC	0	0	0	0	-
CC(C)[C@H](NC(=O)c1ccc(Cl)c([N+](=O)[O-])c1)C(=O)NCc1ccc(Cl)cc1Cl	85.7	0	0	0	93.3
N=c1n(Cc2ccccc2Cl)c2ccccc2n1CC(O)c1ccco1 (stereo unspecified)	0	0	0	0	-
COC(=O)c1ccc(N2CCN(S(=O)(=O)c3ccc4ccccc4c3)CC2)c([N+](=O)[O-])c1	72	0	0	0	57
CCN1/C(=C/c2ccc3cc(C)ccc3[n+]2CC)Sc2ccc3sccc3c21	80	0	0	0	87
O=C(O)CC/C(=C\c1ccc(N2CCOCC2)c([N+](=O)[O-])c1)c1nc2ccccc2s1	0	0	0	0	-
COc1ccccc1-n1cnc2cc(NS(=O)(=O)c3ccc(Br)cc3)ccc21	55	0	0	0	50
Cc1cc(C)c(/C=C(\C#N)S(=O)(=O)c2ccccc2)[nH]1	0	0	0	0	-
COc1cc(NC(=O)COc2cc(O)c3c(c2)OC(C)(C)CC3=O)cc(OC)c1OC	99	0	0	0	98
Cc1nc2ccccc2n1C1CC(=O)N(Cc2ccccc2)C1=O (stereo unspecified)	65	0	0	0	58
CC1C(c2ccccc2)OCCN1C(=S)NC(=O)c1ccccc1 (stereo unspecified)	0	0	0	-	-
Cc1[nH]n(-c2ccccc2)c(=O)c1C(c1ccc(O)c([N+](=O)[O-])c1)c1c(C)[nH]n(-c2ccccc2)c1=O	91	0	0	0	74
CCN1/C(=C/c2ccc3cc(C)cc(C)c3[n+]2CC)Sc2cc(C)ccc21	87	0	0	0	97
CCCCOc1ccc(SCCCN2CCOCC2)cc1	0	0	0	0	-

High-throughput results: PubChem BioAssay, Sanford-Burnham Center for Chemical Genomics
